Results taken from ChEMBL document CHEMBL2176996, “Synthesis and structure-affinity relationships of selective high-affinity 5-HT(4) receptor antagonists: application to the design of new potential single photon emission computed tomography tracers” (J Med Chem, 2012).
Activity calls are given as the source filed them. The rule behind the calls is not given here.

How the values were obtained:
[1] = molecular target: 5-hydroxytryptamine receptor 7 (Homo sapiens, UniProt P34969); experiment: Binding affinity to human 5HT7 by Cerep protocol based assay
[2] = molecular target: 5-hydroxytryptamine receptor 5A (Homo sapiens, UniProt P47898); experiment: Binding affinity to human 5HT5A by Cerep protocol based assay
[3] = molecular target: 5-hydroxytryptamine receptor 6 (Homo sapiens, UniProt P50406); experiment: Binding affinity to human 5HT6 by Cerep protocol based assay
[4] = molecular target: T1, 5-hydroxytryptamine receptor 3A (Homo sapiens, UniProt P46098); experiment: Binding affinity to human 5HT3 by Cerep protocol based assay
T1 sequence (P46098 whole entry): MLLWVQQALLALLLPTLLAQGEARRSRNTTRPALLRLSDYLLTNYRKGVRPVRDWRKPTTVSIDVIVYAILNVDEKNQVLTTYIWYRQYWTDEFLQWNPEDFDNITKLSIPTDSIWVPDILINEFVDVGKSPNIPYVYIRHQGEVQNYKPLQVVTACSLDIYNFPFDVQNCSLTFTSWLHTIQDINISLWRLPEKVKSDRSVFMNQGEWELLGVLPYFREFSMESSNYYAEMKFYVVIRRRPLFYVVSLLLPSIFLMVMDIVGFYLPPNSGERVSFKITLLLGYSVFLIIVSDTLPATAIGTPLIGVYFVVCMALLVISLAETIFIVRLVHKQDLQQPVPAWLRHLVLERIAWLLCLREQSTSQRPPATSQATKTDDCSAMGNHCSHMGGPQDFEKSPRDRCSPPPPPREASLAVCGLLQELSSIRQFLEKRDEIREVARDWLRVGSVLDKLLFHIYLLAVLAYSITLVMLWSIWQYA

[5] = molecular target: T2, 5-hydroxytryptamine receptor 2C (Homo sapiens, UniProt P28335); experiment: Binding affinity to human 5HT2C by Cerep protocol based assay
T2 sequence (P28335 whole entry): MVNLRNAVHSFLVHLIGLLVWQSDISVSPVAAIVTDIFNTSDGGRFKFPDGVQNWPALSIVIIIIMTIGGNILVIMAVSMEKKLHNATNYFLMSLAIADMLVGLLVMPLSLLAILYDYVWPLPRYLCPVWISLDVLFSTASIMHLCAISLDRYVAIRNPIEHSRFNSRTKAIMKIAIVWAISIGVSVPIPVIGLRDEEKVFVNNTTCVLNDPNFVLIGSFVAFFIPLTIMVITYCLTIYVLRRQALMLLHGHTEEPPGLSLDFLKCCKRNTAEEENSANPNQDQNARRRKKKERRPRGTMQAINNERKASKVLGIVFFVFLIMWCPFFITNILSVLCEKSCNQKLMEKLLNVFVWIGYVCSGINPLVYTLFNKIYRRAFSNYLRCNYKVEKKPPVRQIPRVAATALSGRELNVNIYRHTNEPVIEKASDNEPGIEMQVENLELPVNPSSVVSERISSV

[6] = molecular target: 5-hydroxytryptamine receptor 2B (Homo sapiens, UniProt P41595); experiment: Binding affinity to human 5HT2B by Cerep protocol based assay
[7] = molecular target: 5-hydroxytryptamine receptor 2A (Homo sapiens, UniProt P28223); experiment: Binding affinity to human 5HT2A by Cerep protocol based assay
[8] = molecular target: 5-hydroxytryptamine receptor 1D (Homo sapiens, UniProt P28221); experiment: Binding affinity to human 5HT1D by Cerep protocol based assay
[9] = molecular target: 5-hydroxytryptamine receptor 1E (Homo sapiens, UniProt P28566); experiment: Binding affinity to human 5HT1E by Cerep protocol based assay
[10] = molecular target: T3, 5-hydroxytryptamine receptor 1A (Homo sapiens, UniProt P08908); experiment: Binding affinity to human 5HT1A by Cerep protocol based assay
T3 sequence (P08908 whole entry): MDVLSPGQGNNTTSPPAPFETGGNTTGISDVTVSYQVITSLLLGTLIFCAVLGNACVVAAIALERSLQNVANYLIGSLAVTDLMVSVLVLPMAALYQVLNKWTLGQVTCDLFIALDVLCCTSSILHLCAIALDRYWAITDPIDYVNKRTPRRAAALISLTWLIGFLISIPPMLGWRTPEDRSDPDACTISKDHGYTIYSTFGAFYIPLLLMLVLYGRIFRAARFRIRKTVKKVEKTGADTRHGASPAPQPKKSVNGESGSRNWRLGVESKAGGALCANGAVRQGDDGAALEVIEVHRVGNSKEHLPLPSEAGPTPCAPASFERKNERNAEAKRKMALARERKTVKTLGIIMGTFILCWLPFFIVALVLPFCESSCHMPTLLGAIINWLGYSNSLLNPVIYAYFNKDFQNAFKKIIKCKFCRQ

[11] = molecular target: 5-hydroxytryptamine receptor 1B (Homo sapiens, UniProt P28222); experiment: Binding affinity to human 5HT1B by Cerep protocol based assay
[12] = molecular target: T4, 5-hydroxytryptamine receptor 4 (Homo sapiens, UniProt Q13639); experiment: Displacement of radioligand from human 5HT4R by Cerep protocol based assay
[13] = molecular target: 5-hydroxytryptamine receptor 4 (Cavia porcellus, UniProt O70528); experiment: Displacement of [3H]GR113808 from 5HT4R in guinea pig striatal membranes; assay type: cell membranes, Striatum, Membrane
[14] = molecular target: 5-hydroxytryptamine receptor 4 (Cavia porcellus) (UniProt O70528); experiment: Displacement of [3H]GR113808 from 5HT4R in guinea pig striatal membranes at 1 uM; assay type: cell membranes; settings: Striatum, Membrane
Procedure, shortened: (§1)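 Native 5-HT4R in male guinea pig striatal membranes (HEPES 50 mM pH 7.4); 600 µg membrane incubated in duplicate with [3H]GR 113808 at 0.1 nM final, 37 °C, 30 min; filtration on PEI-soaked GF/B filters, cold buffer washes.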

[15] = molecular target: 5-hydroxytryptamine receptor 4 (Cavia porcellus) (UniProt O70528); experiment: Displacement of [3H]GR113808 from 5HT4R in guinea pig striatal membranes at 10 nM; assay type: cell membranes; settings: Striatum, Membrane; procedure, shortened: as §1
Mus musculus [16] = experiment: In-vivo displacement of [125I]SB 207710 from 5HT4R in mouse brain hemispheres at 50 ug/kg, iv by autoradiography; assay type: functional, organism-based
Procedure, shortened: (§2)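 One mouse dosed intravenously with saline carrying competitor at 50 µg/kg together with 30 µCi [125I]1 (146 Ci/mmol). CO2 sacrifice; 20 µm cryosections taken from 5-HT4R-rich regions (striatum, accumbens nucleus, olfactory tubercles), exposed overnight on phosphorimaging plates and scanned.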

Mus musculus [17] = experiment: In-vivo displacement of [125I]SB 207710 from 5HT4R in mouse olfactory tubercles at 50 ug/kg, iv by autoradiography; assay type: functional, organism-based; settings: Olfactory tubercle; procedure, shortened: as §2
[18] = molecular target: 5-hydroxytryptamine receptor 4 (Rattus norvegicus) (UniProt Q62758); experiment: Displacement of [125I]SB 207710 from 5HT4R in rat brain cortex at 1 nM incubated for 30 mins by autoradiography; assay type: tissue-based
Procedure, shortened: (§3)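 Frozen rat brain coronal sections (striatum/accumbens level) preincubated 5 min in 50 mM Tris-HCl pH 7.4, then incubated 30 min at room temperature with 100 pM [125I]1 plus competitor (1, 10, 100, 1000 pM). Three 5-min ice-cold buffer washes and a water dip, then drying; phosphorimaging after overnight exposure.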

[19] = molecular target: 5-hydroxytryptamine receptor 4 (Rattus norvegicus) (UniProt Q62758); experiment: Displacement of [125I]SB 207710 from 5HT4R in rat brain cortex at 10 pM incubated for 30 mins by autoradiography; assay type: tissue-based; procedure, shortened: as §3
[20] = molecular target: T4, 5-hydroxytryptamine receptor 4; experiment: Displacement of [3H]GR113808 from human recombinant 5HT4R expressed in HEK293T cells; assay type: cell-based, HEK-293T
[21] = molecular target: T4, 5-hydroxytryptamine receptor 4
[22] = molecular target: T4, 5-hydroxytryptamine receptor 4; remark: listed apart in the source

Sequence of 5-hydroxytryptamine receptor 1D (P28221 whole entry): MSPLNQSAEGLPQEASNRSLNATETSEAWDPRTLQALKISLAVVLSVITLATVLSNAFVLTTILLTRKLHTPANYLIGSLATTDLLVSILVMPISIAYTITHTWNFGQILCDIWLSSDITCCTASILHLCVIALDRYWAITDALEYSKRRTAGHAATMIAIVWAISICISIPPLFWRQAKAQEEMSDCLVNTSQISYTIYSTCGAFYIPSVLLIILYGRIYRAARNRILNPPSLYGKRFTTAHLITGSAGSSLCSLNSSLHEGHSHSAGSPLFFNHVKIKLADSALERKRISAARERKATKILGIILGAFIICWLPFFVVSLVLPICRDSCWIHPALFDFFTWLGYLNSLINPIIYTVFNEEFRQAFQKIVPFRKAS
T4 sequence (Q13639 whole entry): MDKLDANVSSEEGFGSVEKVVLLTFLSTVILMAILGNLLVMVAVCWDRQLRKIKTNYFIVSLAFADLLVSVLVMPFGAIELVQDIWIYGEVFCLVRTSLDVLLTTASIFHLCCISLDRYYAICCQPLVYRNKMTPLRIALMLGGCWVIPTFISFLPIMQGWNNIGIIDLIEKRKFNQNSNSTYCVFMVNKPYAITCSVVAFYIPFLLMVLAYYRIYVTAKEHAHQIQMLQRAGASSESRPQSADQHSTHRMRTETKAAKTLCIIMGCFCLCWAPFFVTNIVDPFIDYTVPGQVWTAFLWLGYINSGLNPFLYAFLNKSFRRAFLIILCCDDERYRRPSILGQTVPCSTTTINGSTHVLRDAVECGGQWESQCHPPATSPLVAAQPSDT
Sequence of 5-hydroxytryptamine receptor 2A (P28223 whole entry): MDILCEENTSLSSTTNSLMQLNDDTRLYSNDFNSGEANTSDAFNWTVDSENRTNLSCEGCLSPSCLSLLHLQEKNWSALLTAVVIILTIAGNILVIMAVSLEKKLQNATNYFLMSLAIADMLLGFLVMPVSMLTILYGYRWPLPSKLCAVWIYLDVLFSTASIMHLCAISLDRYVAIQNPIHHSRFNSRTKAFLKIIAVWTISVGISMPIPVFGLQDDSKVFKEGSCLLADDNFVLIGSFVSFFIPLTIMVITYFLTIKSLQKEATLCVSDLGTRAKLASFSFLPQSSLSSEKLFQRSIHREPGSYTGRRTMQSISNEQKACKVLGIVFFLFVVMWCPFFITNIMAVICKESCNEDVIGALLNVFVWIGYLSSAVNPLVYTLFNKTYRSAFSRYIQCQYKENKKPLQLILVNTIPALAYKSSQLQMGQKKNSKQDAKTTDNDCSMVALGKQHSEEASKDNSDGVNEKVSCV
Sequence of 5-hydroxytryptamine receptor 7 (P34969 whole entry): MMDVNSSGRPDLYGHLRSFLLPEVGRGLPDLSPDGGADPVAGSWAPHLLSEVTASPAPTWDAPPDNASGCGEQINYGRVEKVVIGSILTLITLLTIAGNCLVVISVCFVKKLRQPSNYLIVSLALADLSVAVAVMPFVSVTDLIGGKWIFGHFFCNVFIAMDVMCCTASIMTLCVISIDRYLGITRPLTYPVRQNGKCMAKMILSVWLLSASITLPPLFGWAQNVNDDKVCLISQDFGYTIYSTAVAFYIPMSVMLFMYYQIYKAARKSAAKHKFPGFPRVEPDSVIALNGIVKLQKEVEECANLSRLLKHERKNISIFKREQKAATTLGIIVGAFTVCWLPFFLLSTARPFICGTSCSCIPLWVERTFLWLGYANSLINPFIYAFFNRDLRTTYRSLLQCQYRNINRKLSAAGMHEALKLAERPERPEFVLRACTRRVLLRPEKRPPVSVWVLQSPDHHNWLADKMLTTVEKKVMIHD
Sequence of 5-hydroxytryptamine receptor 2B (P41595 whole entry): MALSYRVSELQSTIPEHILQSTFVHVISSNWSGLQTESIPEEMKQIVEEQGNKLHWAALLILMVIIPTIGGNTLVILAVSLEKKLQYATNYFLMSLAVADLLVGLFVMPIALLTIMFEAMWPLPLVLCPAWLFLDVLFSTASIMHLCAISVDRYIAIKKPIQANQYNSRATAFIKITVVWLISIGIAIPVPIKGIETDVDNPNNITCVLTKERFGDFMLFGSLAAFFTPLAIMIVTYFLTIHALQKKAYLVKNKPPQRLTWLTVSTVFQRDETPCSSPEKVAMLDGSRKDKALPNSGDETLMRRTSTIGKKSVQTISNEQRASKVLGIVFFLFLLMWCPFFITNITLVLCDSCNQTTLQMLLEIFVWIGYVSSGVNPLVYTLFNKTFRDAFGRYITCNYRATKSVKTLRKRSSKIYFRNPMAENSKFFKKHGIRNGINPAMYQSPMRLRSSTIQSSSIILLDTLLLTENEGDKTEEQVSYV
Sequence of 5-hydroxytryptamine receptor 6 (P50406 whole entry): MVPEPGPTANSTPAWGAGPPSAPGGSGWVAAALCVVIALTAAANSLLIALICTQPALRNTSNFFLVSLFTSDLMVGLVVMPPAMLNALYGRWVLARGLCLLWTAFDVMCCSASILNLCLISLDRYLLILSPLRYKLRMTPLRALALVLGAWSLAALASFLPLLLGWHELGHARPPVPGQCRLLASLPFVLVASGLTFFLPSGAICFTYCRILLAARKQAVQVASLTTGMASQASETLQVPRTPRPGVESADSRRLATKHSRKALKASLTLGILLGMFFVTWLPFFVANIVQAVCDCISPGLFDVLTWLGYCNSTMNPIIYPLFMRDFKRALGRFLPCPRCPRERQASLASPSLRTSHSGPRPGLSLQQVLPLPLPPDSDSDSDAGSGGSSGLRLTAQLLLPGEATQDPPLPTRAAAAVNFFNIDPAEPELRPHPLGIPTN
Sequence of 5-hydroxytryptamine receptor 4 (Cavia porcellus) (O70528 whole entry): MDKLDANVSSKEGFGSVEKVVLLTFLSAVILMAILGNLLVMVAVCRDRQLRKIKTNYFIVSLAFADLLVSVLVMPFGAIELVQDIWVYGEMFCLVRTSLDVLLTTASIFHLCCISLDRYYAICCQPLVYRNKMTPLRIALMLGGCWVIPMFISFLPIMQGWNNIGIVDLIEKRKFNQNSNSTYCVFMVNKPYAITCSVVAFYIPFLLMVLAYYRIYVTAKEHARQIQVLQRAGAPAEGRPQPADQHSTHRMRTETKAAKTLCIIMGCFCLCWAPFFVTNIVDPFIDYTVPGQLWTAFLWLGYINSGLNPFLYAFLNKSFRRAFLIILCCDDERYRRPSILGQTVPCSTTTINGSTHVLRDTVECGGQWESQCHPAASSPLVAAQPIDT
Sequence of 5-hydroxytryptamine receptor 4 (Cavia porcellus, UniProt O70528) (O70528 whole entry): as above
Sequence of 5-hydroxytryptamine receptor 1B (P28222 whole entry): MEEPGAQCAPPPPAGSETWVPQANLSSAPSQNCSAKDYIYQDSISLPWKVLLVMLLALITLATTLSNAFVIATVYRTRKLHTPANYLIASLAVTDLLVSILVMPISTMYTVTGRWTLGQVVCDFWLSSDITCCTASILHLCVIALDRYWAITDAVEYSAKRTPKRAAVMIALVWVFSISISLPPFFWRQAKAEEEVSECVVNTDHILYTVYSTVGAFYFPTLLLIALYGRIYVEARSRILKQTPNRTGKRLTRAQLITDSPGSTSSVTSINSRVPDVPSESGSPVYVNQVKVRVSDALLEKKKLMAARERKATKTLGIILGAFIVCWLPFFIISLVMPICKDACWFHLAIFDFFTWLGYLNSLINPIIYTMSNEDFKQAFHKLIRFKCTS
Sequence of 5-hydroxytryptamine receptor 5A (P47898 whole entry): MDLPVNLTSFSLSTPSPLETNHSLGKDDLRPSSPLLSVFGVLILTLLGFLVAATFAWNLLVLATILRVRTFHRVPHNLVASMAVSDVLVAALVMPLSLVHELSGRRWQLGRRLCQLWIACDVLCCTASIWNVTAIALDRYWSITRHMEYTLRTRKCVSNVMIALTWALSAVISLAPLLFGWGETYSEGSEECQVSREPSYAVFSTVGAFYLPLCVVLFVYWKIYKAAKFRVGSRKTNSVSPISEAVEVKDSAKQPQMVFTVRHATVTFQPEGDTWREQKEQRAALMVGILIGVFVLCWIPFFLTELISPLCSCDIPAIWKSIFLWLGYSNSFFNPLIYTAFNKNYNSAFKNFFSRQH
Sequence of 5-hydroxytryptamine receptor 1E (P28566 whole entry): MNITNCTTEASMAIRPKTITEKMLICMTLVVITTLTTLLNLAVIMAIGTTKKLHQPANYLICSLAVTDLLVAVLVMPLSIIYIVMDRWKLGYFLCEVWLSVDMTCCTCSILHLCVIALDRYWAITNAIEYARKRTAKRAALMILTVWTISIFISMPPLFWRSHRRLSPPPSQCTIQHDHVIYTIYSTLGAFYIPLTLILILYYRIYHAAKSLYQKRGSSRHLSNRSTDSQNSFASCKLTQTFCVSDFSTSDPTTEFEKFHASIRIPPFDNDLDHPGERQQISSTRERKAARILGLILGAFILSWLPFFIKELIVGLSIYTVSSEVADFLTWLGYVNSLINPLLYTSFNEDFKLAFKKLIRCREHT
Sequence of 5-hydroxytryptamine receptor 4 (Rattus norvegicus) (Q62758 whole entry): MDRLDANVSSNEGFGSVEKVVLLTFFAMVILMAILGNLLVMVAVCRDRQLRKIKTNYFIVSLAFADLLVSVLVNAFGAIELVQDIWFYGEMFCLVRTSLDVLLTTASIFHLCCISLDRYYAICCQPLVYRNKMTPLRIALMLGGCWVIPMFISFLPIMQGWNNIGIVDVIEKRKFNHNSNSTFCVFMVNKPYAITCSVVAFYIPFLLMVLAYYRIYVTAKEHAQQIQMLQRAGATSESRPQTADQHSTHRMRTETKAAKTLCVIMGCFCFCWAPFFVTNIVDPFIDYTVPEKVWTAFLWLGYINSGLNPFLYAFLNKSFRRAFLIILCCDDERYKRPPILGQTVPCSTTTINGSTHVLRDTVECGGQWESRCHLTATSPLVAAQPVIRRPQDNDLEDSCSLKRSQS

## CCCN1CCC(COc2nc3c(I)cccc3c3ccccc23)CC1
[1]
  Ki: 153 nM
[2]
  Ki: 5810 nM
[3]
  Ki: > 10000 nM
[4]
  Ki: 1310 nM
[5]
  Ki: 772 nM
[6]
  Ki: 162 nM
[7]
  Ki: 1020 nM
[8]
  Ki: > 10000 nM
[9]
  Ki: > 10000 nM
[10]
  Ki: > 10000 nM
[11]
  Ki: > 10000 nM
[12]
  Ki: 1.2 nM
[13]
  Ki: 13.5 nM
[14]
  inhibition: 100%
[15]
  inhibition: 0%

## CCCN1CCC(COc2nc3ccccc3c3cc(F)ccc23)CC1
[13]
  Ki: 209 nM

## CCCN1CCC(COc2nc3c(I)cccc3c3ncccc23)CC1
[7]
  Ki: 1820 nM
[10]
  Ki: 5630 nM

## CCCN1CCC(COc2nc3cc(C)ccc3c3ccccc23)CC1
[13]
  Ki: 691 nM

## CCCN1CCC(COc2nc3ccc(F)cc3c3ccccc23)CC1
[14]
  inhibition: 47%
[15]
  inhibition: 0%

## CCCN1CCC(COc2nc3ccccc3c3cccc(F)c23)CC1
[13]
  Ki: 21.6 nM

## CCCN1CCC(COc2nc3ccccc3c3cc(C)ccc23)CC1
[14]
  inhibition: 28%
[15]
  inhibition: 0%

## CCCN1CCC(COc2nc3ccccc3c3ccccc23)CC1
[13]
  Ki: 51.5 nM

## CCCN1CCC(COc2nc3ccccc3c3ccc(OC)cc23)CC1
[14]
  inhibition: 85%
[15]
  inhibition: 0%

## CCCN1CCC(COc2nc3cc(Cl)ccc3c3ccccc23)CC1
[14]
  inhibition: 85%
[15]
  inhibition: 0%

## CCCN1CCC(COc2nc3ccc(C)cc3c3ccccc23)CC1
[13]
  Ki: 246 nM

## CCCN1CCC(COc2nc3ccccc3c3ccc([N+](=O)[O-])cc23)CC1
[14]
  inhibition: 54%
[15]
  inhibition: 0%

## Ic1ccc(CCCN2CCC(COc3nc4ccccc4c4ccccc34)CC2)cc1
[13]
  Ki: 115 nM
[14]
  inhibition: 100%
[15]
  inhibition: 3%

## CCCN1CCC(COc2nc3ccc(OC)cc3c3ccccc23)CC1
[13]
  Ki: 233 nM

## Fc1cccc2c1nc(OCC1CCN(CCCc3ccc(I)cc3)CC1)c1cccnc12
Mus musculus [16]
  Activity: Active
Mus musculus [17]
  Activity: Active
[18]
  Activity: Active
[1]
  Ki: 150 nM
[2]
  Ki: 1700 nM
[3]
  Ki: > 10000 nM
[19]
  Activity: Active
[4]
  Ki: 410 nM
[5]
  Ki: 400 nM
[6]
  Ki: 340 nM
[7]
  Ki: 810 nM
[8]
  Ki: > 10000 nM
[10]
  Ki: 680 nM
[11]
  Ki: > 10000 nM
[12]
  Ki: 0.23 nM
[13]
  Ki: 2.5 nM
[14]
  inhibition: 100%
[15]
  inhibition: 94%

## CCCN1CCC(COc2nc3c(C)cccc3c3ccccc23)CC1
[13]
  Ki: 100 nM
[14]
  inhibition: 100%
[15]
  inhibition: 0%

## CCCN1CCC(COc2nc3ccc(Cl)cc3c3ccccc23)CC1
[14]
  inhibition: 27%
[15]
  inhibition: 0%

## CCCN1CCC(COc2nc3ccccc3c3ccc(F)cc23)CC1
[13]
  Ki: 154 nM
[14]
  inhibition: 90%
[15]
  inhibition: 4%

## CCCN1CCC(COc2nc3ccccc3c3ncccc23)CC1
[1]
  Ki: > 10000 nM
[2]
  Ki: > 10000 nM
[3]
  Ki: > 10000 nM
[4]
  Ki: 680 nM
[5]
  Ki: 2790 nM
[6]
  Ki: 627 nM
[7]
  Ki: > 10000 nM
[8]
  Ki: > 10000 nM
[9]
  Ki: > 10000 nM
[10]
  Ki: > 10000 nM
[11]
  Ki: > 10000 nM
[13]
  Ki: 13.1 nM
[20]
  Ki: 7.5 nM
[14]
  inhibition: 96%
[15]
  inhibition: 64%
[21]
  EC50: 10 nM

## CCCN1CCC(COc2nc3c(F)cccc3c3ncccc23)CC1
[12]
  Ki: 0.04 nM
[13]
  Ki: 2.2 nM
[14]
  inhibition: 100%
[15]
  inhibition: 98%
[22]
  pKb: 10.6

## CCCN1CCC(COc2nc3c(OC)cccc3c3ccccc23)CC1
[1]
  Ki: 3470 nM
[2]
  Ki: > 10000 nM
[3]
  Ki: > 10000 nM
[4]
  Ki: > 10000 nM
[5]
  Ki: > 10000 nM
[6]
  Ki: 29.3 nM
[7]
  Ki: 5960 nM
[8]
  Ki: 2570 nM
[9]
  Ki: > 10000 nM
[10]
  Ki: > 10000 nM
[11]
  Ki: > 10000 nM
[13]
  Ki: 35 nM
[20]
  Ki: 17 nM
[14]
  inhibition: 100%
[15]
  inhibition: 22%
[21]
  EC50: 79.4 nM

## CCCN1CCC(COc2nc3c(Cl)cccc3c3ccccc23)CC1
[13]
  Ki: 21.9 nM
[20]
  Ki: 5 nM
[14]
  inhibition: 100%
[15]
  inhibition: 24%
[21]
  EC50: 251 nM

## CCCN1CCC(COc2nc3cc(OC)ccc3c3ccccc23)CC1
[13]
  Ki: 1900 nM

## CCCN1CCC(COc2nc3cc(F)ccc3c3ccccc23)CC1
[13]
  Ki: 101 nM
[20]
  Ki: 33 nM

## CCCN1CCC(COc2nc3ccccc3c3cnccc23)CC1
[13]
  Ki: 22.8 nM
[20]
  Ki: 403 nM
[14]
  inhibition: 100%
[15]
  inhibition: 50%
